These results are taken from ChEMBL document CHEMBL1123751, “Synthesis and biological activity of unsaturated carboacyclic purine nucleoside analogues” (J Med Chem, 1987).

Values after ≈ are worked out from the molar mass of the structure shown.

Assay [1] relates to Human alphaherpesvirus 2. Description: Virus rating is measurement of degree of inhibition of virus-induced cytopathogenic effects and the degree of cytotoxicity produced by the test compound for Herpes simplex virus (HSV) -2. Format: functional. The gist of the method: (§1)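 Virus rating as defined by Southern Research Institute: a selective antiviral score that combines the degree of inhibition of virus-induced cytopathogenic effect with the degree of cytotoxicity from the test compound, determined by a modification of a published method.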

Assay [2] has as its system Vero. Description: Minimum inhibitory concentration of cytopathogenic-induced effect was determined against Herpes simplex virus (HSV) -2 in vero cell monolayer culture. It counts as functional. Particulars: Chlorocebus sabaeus. (In general: Protection from cytopathic effect is a common read-out in antiviral testing.)
Assay [3] relates to Vero. The experiment in a line: Inhibition effect was determined against Herpes simplex virus (HSV) -1 in vero cell monolayer culture. Format: functional, Chlorocebus sabaeus.
Assay [4] relates to Human alphaherpesvirus 2. The experiment in a line: Evaluated virus rating for Herpes simplex virus (HSV) -2. It counts as functional. Put shortly:
as §1

A short description of assay [5]: Virus rating is measurement of degree of inhibition of virus-induced cytopathogenic effects and the degree of cytotoxicity produced by the test compound for influenza type A2. Format: functional.
Assay [6] concerns Vero. The experiment in a line: Inhibition of cytopathogenic effect was determined against Herpes simplex virus (HSV) -2 in vero cell monolayer culture. Format: functional. Particulars: Chlorocebus sabaeus.

In the case of `Nc1nc(O)c2ncn(CC=C(CO)CO)c2n1`, in the assay with Human alphaherpesvirus 2 [1], the Virus rating is reported as 1.5. The same compound registered an MIC50 in the assay with Vero [2] of 65.6 µg/mL (≈ 261 µM). Moreover, in the assay on Vero [3], the ID90 is 25 µM.
In the case of `Nc1ncnc2c1ncn2CC=C(CO)CO`, the Virus rating in the assay with Human alphaherpesvirus 2 [4] is listed as 0.6; in assay [5], 0.3. In addition, in the assay on Vero [6], the MIC50 was 939 µg/mL (≈ 3990 µM).
On to `Nc1nc2c(ncn2COCCO)c(=O)[nH]1` [ACYCLOVIR], for which the Virus rating in the assay with Human alphaherpesvirus 2 [1] is given as 5.1. In the assay with Vero [6], the MIC50 is 4.3 µg/mL (≈ 19.1 µM).
`NC(=O)c1ncn([C@@H]2O[C@H](CO)[C@@H](O)[C@H]2O)n1` [RIBAVIRIN]: the Virus rating in assay [5] is on record as 2.8.
Regarding `Nc1ncnc2c1ncn2[C@@H]1O[C@H](CO)[C@@H](O)[C@@H]1O` [VIDARABINE], the Virus rating in the assay on Human alphaherpesvirus 2 [1] is reported as 1.2. This compound registered an MIC50 in the assay on Vero [6] of 26.8 µg/mL (≈ 100 µM).
